JMJD2C inh: blocks human GASC-1 demethylase activity; Q9H3R0; GST-JMJD2C(1-420) H3K9me3 demethylation, DELFIA europium; inhibition, % at 2.35 µM; 330,000 tested, 0.069% active; AID 2099;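 active = more than half of a compound's replicate wells show inhibition beyond 50%, single wells judged on their own value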;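 also: signal counts dimethyl H3K9 product captured on neutravidin plate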
DAX1 inh-1: blocks DAX1 repression of SF-1 activated StAR promoter; 370,000 tested, 1.1% active; HEK293T StAR-luciferase reporter, SF-1/DAX-1 repression relief; inhibition, % at 6.8 µM; AID 652010;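 active = inhibition above the mean over all tested compounds plus 3 SD, cut at about 3.6% in these data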;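 also: higher inhibition means more luminescence from relief of DAX-1 repression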
DAX1 inh-2: inhibitors of human orphan nuclear receptor DAX1 (NR0B1) | 340,000 tested, 0.99% active | AID 504766 | inhibition, % at 6.75 µM | P51843 | HEK293 Gal4-DAX1 luciferase reporter, luminescence;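 active = inhibition above the mean over all tested compounds plus 3 SD, cut at about 4.2% in these data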;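 also: inhibition shows as a rise in luminescence from relieved DAX1 repression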
Target sequence (P51843 207-470 limits assumed): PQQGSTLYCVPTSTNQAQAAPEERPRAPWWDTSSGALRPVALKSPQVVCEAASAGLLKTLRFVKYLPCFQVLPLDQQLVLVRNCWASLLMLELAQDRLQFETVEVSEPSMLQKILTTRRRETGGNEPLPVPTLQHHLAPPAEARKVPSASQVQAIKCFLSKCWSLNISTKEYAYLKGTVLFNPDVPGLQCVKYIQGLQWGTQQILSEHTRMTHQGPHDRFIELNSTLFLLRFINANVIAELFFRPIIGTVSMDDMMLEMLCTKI
NR2E3 ag-1: agonists of human NR2E3 nuclear receptor; Q9Y5X4; CHO-S Gal4-NCOR/VP16-NR2E3 two-hybrid, luciferase; inhibition of corepressor binding, % at 3.98 µM; 360,000 tested, 0.35% active; AID 602229;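 active = inhibition above the mean of all tested compounds plus 3 SD, cut at about 70% in these data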;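 also: higher means lower luciferase signal from less NR2E3 corepressor binding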
Target sequence (Q9Y5X4 whole entry, looked up, the tested form may be a part): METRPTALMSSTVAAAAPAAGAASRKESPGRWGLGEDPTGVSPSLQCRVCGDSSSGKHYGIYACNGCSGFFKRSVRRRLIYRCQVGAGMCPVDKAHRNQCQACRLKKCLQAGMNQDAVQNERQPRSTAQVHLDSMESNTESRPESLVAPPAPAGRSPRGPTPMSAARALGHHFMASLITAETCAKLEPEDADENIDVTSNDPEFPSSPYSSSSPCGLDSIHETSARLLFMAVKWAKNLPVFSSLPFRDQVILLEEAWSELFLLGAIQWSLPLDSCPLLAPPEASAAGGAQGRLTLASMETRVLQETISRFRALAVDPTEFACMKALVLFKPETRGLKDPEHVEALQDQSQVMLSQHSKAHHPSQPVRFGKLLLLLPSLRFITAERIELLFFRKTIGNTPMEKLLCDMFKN
NR2E3 ag-2: agonists of human nuclear receptor NR2E3; 320,000 tested, 0.12% active; AID 2300; GST-NR2E3/biotin-RetCOR TR-FRET, 1536-well; inhibition of corepressor binding, % at 4.78 µM;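 active = percent inhibition above the cutoff of mean plus 3 SD of all tested compounds, set per screening campaign, cut at about 20% in these data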
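System: GST-tagged NR2E3 plus biotinylated RetCOR corepressor; Buffer or medium: pH 7.5 Tris-based buffer; Probe or stimulus: RetCOR corepressor, biotinylated, 7 nM; Doses: compound at 4.8 µM, single dose; Schedule: 5 h incubation at 4 °C; Technique: time-resolved FRET; Evaluation: percent inhibition of TR-FRET ratio; Replication: one well per compound, singlicate testing.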
SMARCA2 act: increases SMARCA2 function in MMTV reporter cells; MG213 cells, MMTV-luciferase reporter, dexamethasone, overnight; activation, % at 9.1 µM; 370,000 tested, 1% active; in the data active = activation above about 7.8%
Numbers stand for hits; n = inactive; x = no result given. Hits are enriched below; roughly 3.2% of the tested compounds scored in any of these assays.

SMILES | JMJD2C inh | DAX1 inh-1 | DAX1 inh-2 | NR2E3 ag-1 | NR2E3 ag-2 | SMARCA2 act
Cc1ccc(S(=O)(=O)NC2=C(N3CCN(Cc4ccccc4)CC3)C(=O)c3ccccc3C2=O)cc1 | n | n | 5.3 | n | n | n
CCOC(=O)c1ccc(-n2c(CN3CCOCC3)nc3ccc([N+](=O)[O-])cc3c2=O)cc1 | n | n | n | n | n | n
CCOC(=O)N1CCN(C(=O)c2ccc3oc(CCc4ccccc4)nc3c2)CC1 | x | n | n | n | x | n
NS(=O)(=O)c1ccc(N/C=C\C(=O)c2ccc(F)cc2)cc1 | n | 4.2 | n | n | n | n
Cc1ccc(NC(=O)CSc2nnc(-c3cccnc3)n2Cc2ccco2)c(C)c1 | x | n | x | x | x | n
COC(=O)c1ccc(N/C=C/C(=O)c2ccccc2)cc1 | n | n | 4.5 | n | n | n
Cc1ccc(NC(=O)Cn2nnc(-c3ccccc3F)n2)cc1C | x | n | x | x | x | n
Cc1cc(C)nc(Nc2ccccc2F)n1 | n | n | n | n | n | n
Cc1cc(N/N=C/c2ccncc2)nc2ccccc12 | n | 3.9 | n | n | x | n
COc1ccc(S(=O)(=O)Oc2ccc3ccccc3c2)cc1 | n | n | n | n | n | n
O=C1NC[C@H](CCCCN2C[C@H](Cc3ccccc3)N(Cc3ccccc3)C(=O)C2=O)N(CCc2ccccc2)C1=O | x | 3.8 | x | n | x | n
O=C(NC1CCCCN(Cc2ccc(Cl)cc2)C1=O)c1cccc2nsnc12 (stereo not drawn) | x | n | x | x | x | n
COc1ccc(OC)c(CCNC(=O)CCC(=O)N2CCOc3ccc(C)cc32)c1 | n | n | n | n | n | n
Cc1cc(N2CCCN(C)CC2)n2nc(C)nc2n1 | x | n | x | x | x | n
C[C@@H]1CN([C@@H](C)CO)S(=O)(=O)c2ccc(-c3cccc(C#N)c3)cc2O[C@@H]1CN(C)C(=O)c1ccc(F)cc1 | x | n | n | n | x | n
CCc1ccc(-c2nc(CSCC(=O)N3CCN(c4ccccn4)CC3)c(C)o2)cc1 | n | n | n | 83.8 | n | n
Cn1c2ccccc2c2ncn(CCCN3CCOCC3)c(=O)c21 | n | n | n | n | n | n
COc1ccc(NC(=O)C2CCCCN2N)cc1OCC(C)C (stereo not drawn) | 80.4 | n | n | n | n | n
COc1cccc(N/C=C/C(=O)c2ccc(Br)cc2)c1 | n | 4.4 | n | n | n | n
CC(=O)c1sc(NC(=O)COc2ccccc2)nc1C | n | n | 4.5 | n | n | n
O=C(CN1CCN(S(=O)(=O)c2ccc(Cl)cc2)CC1)NC1CCCC1 | n | 3.8 | n | n | n | n
COc1cccc(Cn2cc(COC(=O)N3CCOCC3)nn2)c1 | x | n | x | x | x | n
Cc1ccc([C@H]2C[C@@H](O)[C@H](n3cc(C4CC4)nn3)CN2CC2CCCCC2)cc1 | x | n | n | n | x | 7.8
CC/C(=N/Nc1cccc(Cl)c1)c1cnnc(SC)n1 | n | n | 4.6 | n | n | n
CN(C)c1cccc(C(=O)n2cc(C(=O)c3cc(F)ccc3O)cn2)c1 | n | n | n | n | n | 7.8
SMILES | JMJD2C inh | DAX1 inh-1 | DAX1 inh-2 | NR2E3 ag-1 | NR2E3 ag-2 | SMARCA2 act
COC(=O)[C@]12C[C@H](CC(=O)N3CCCCC3)C(=O)N(Cc3ccc(Cl)cc3Cl)C1=C[C@H](C1CCCC1)O[C@@H]2C | x | n | x | x | x | n
O=C1NN(c2ccccc2)C(=O)/C1=C\c1coc2ccc(O)cc2c1=O | n | n | n | n | n | n
Cc1cccc(-c2cc3nc(-c4ccccc4)cc(=O)n3[nH]2)c1 | n | n | 6.4 | n | n | n
COc1ccc(NS(=O)(=O)c2cccc(C(=O)NCC3(N4CCOCC4)CCCCC3)c2)cc1 | n | n | n | n | n | n
NC(=O)Nc1ccc(C(=O)OCC(=O)Nc2sccc2C(N)=O)cc1 | x | n | n | n | x | n
CN(C)c1ccc(NC(=S)OC2CCC23CCC(c2ccccc2)CC3)cc1 (stereo not drawn) | x | n | x | x | x | n
Cc1ccc2nc(-c3cccc(Br)c3)c(Cc3cccc(Cl)c3)n2c1 | x | 7.3 | x | n | x | n
CCOC(=O)CC[C@@H]1CC[C@]2(CCCN(C(=O)c3ccno3)C2)O1 | x | n | x | x | x | n
CSCc1ccc(C(=O)NCCSc2ccc(Br)cc2)cc1 | n | 4.1 | n | n | n | n
Cc1c(NS(=O)(=O)c2ccc(NC(=O)CCC(=O)O)cc2)c(=O)n(-c2ccccc2)n1C | n | n | n | n | n | n
COc1ccc(C(=O)O/N=C(\N)c2ccccc2)cc1OC | n | n | 5.9 | n | n | n
Cc1ccc(-c2nc(CSCC(=O)N3CCN(C(=O)c4ccco4)CC3)c(C)o2)cc1 | n | n | n | n | n | n
C/C(=C\c1ccc(Cl)cc1)C(=O)c1c(C)cc(C)[nH]c1=O | n | n | 4.5 | n | n | n
Cc1cc(C)c(OCC(=O)OC(C)C(=O)NC2CC2)c(C)c1 (stereo not drawn) | n | n | n | n | n | n
COc1ccccc1-c1cc(=O)c2c(O)ccc([N+](=O)[O-])c2o1 | n | n | n | n | n | n
Clc1ccc(-c2nnc(N3CCCC3)nn2)cc1 | n | n | 8.8 | n | n | n
Cc1ccc(NC(=O)N2CCN(C(=O)c3ccco3)CC2)cc1Cl | n | n | n | n | n | n
OCC1(CCOc2ccccc2)CCN(Cc2ccc3c(c2)OCCO3)CC1 | n | n | 4.8 | n | n | n
O=[N+]([O-])c1ccccc1C=CC=NN=Cc1ccccc1O | x | n | 5.5 | n | x | n
COc1ccc(/C=N/Nc2ccc([N+](=O)[O-])cc2)cc1O | n | n | 7.8 | n | n | n
CCN(CC)C(=O)CC[C@@H]1CC[C@]2(CCCN(C(=O)c3ccco3)C2)O1 | x | n | x | x | x | n
S=C(Nc1ccccc1Cl)N1CCC(c2ccccc2)C1 (stereo not drawn) | n | n | 4.6 | n | n | n
COC(=O)c1ccc2c(c1)C(C)(C)C(/C=C/c1ccc(OC)c(OC)c1OC)=[N+]2C | n | n | n | n | n | n
Cc1csc(NC(=O)c2ccc(COc3ccc(Cl)c(Cl)c3)o2)n1 | x | n | x | x | x | n
Cn1nc(C(F)(F)F)c(/C=N/OC(=O)c2ccccc2Cl)c1SCc1ccccc1Cl | n | n | n | 73 | n | n
CC12CC3(C)CC(C)(C1)CC(C(N)=O)(C2)C3 | n | n | 5.8 | n | n | n
COC(=O)[C@H](CC(C)C)N(CCCc1cn(Cc2ccc(C)cc2)nn1)S(=O)(=O)c1ccccc1Br | x | n | x | x | x | n
COc1ccccc1N(Cc1ccccc1)S(=O)(=O)c1cc(C(=O)O)ccc1Cl | n | n | n | n | n | n
CC1CCCCN1C(=O)CN1CCC(c2nc3ccc(Cl)cc3[nH]2)CC1 (stereo not drawn) | n | n | 4.5 | n | n | n

From PubChem
